Reference: ChEMBL document CHEMBL4706538, “Novel pleuromutilin derivatives with substituted 6-methylpyrimidine: Design, synthesis and antibacterial evaluation” (2020)
In brackets after ≈: the same amount, converted by molar mass.

Assays:
Format in all cases: functional
Conditions in all cases: time 18-24 hrs
Staphylococcus aureus [1] = assay: Antibacterial activity against Staphylococcus aureus BNCC 337371 measured after 18 to 24 hrs by microtiter dilution method
Procedure, shortened: (§1)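 Compounds were taken up in 25% DMSO at 64 μg/mL and serially diluted two-fold in water (11 dilutions). Log-phase bacteria grown in MHB were diluted to 10^5-10^6 CFU/mL and mixed 1:1 with the dilutions. Plates were incubated at 37 °C for 18-24 h. MIC was the lowest concentration giving no growth by OD492, averaged over three independent experiments.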

Pasteurella multocida = assay: Antibacterial activity against Pasteurella multocida CVCC 1659 measured after 18 to 24 hrs by microtiter dilution method; procedure, shortened: as §1
Streptococcus agalactiae = assay: Antibacterial activity against Streptococcus agalactiae measured after 18 to 24 hrs by microtiter dilution method; procedure, shortened: as §1
[2] = tested on: Streptococcus dysgalactiae; assay: Antibacterial activity against Streptococcus dysgalactiae measured after 18 to 24 hrs by microtiter dilution method; procedure, shortened: as §1
Escherichia coli = assay: Antibacterial activity against Escherichia coli CICC 10389 measured after 18 to 24 hrs by microtiter dilution method; procedure, shortened: as §1
Enterococcus faecalis = assay: Antibacterial activity against Enterococcus faecalis measured after 18 to 24 hrs by microtiter dilution method; procedure, shortened: as §1
[3] = tested on: Staphylococcus epidermidis; assay: Antibacterial activity against Staphylococcus epidermidis ATCC 51625 measured after 18 to 24 hrs by microtiter dilution method; procedure, shortened: as §1
Staphylococcus aureus [4] = assay: Antibacterial activity against Staphylococcus aureus ATCC 25923 measured after 18 to 24 hrs by microtiter dilution method; procedure, shortened: as §1

Row | Compound | MIC (Staphylococcus aureus [1]) [µM] | MIC (Pasteurella multocida) [µM] | MIC (Streptococcus agalactiae) [µM] | MIC [2] [µM] | MIC (Escherichia coli) [µM] | MIC (Enterococcus faecalis) [µM] | MIC [3] [µM] | MIC (Staphylococcus aureus [4]) [µM]
1 | C=C[C@]1(C)C[C@@H](OC(=O)CSc2nc(C)cc(N3CCC[C@@H](O)C3)n2)[C@@]2(C)[C@H](C)CC[C@]3(CCC(=O)[C@H]32)[C@@H](C)[C@@H]1O | 0.21 (≈ 0.123 µg/mL) | 27.3 (≈ 16 µg/mL) | 0.05 (≈ 0.0293 µg/mL) | 0.11 (≈ 0.0644 µg/mL) | > 54.7 | 27.3 (≈ 16 µg/mL) | 0.21 (≈ 0.123 µg/mL) | 0.21 (≈ 0.123 µg/mL)
2 | C=C[C@]1(C)C[C@@H](OC(=O)CSc2nc(C)cc(N3CC[C@@H](O)C3)n2)[C@@]2(C)[C@H](C)CC[C@]3(CCC(=O)[C@H]32)[C@@H](C)[C@@H]1O | 0.22 (≈ 0.126 µg/mL) | 14 (≈ 8 µg/mL) | 0.11 (≈ 0.0629 µg/mL) | 0.22 (≈ 0.126 µg/mL) | > 56 | 28 (≈ 16 µg/mL) | 0.11 (≈ 0.0629 µg/mL) | 0.11 (≈ 0.0629 µg/mL)
3 | C=C[C@]1(C)C[C@@H](OC(=O)CSc2nc(C)cc(N3CCC(CCO)CC3)n2)[C@@]2(C)[C@H](C)CC[C@]3(CCC(=O)[C@H]32)[C@@H](C)[C@@H]1O | 0.2 (≈ 0.123 µg/mL) | 52.2 (≈ 32 µg/mL) | 0.05 (≈ 0.0307 µg/mL) | 0.05 (≈ 0.0307 µg/mL) | > 52.2 | 26.1 (≈ 16 µg/mL) | 0.2 (≈ 0.123 µg/mL) | 0.1 (≈ 0.0614 µg/mL)
4 | C=C[C@]1(C)C[C@@H](OC(=O)CSc2nc(C)cc(OCCCC)n2)[C@@]2(C)[C@H](C)CC[C@]3(CCC(=O)[C@H]32)[C@@H](C)[C@@H]1O | 3.58 (≈ 2 µg/mL) | > 57.3 | 0.9 (≈ 0.503 µg/mL) | 0.45 (≈ 0.251 µg/mL) | > 57.3 | 57.3 (≈ 32 µg/mL) | 1.79 (≈ 1 µg/mL) | 1.79 (≈ 1 µg/mL)
5 | C=C[C@]1(C)C[C@@H](OC(=O)CSc2nc(C)cc(OC(C)C)n2)[C@@]2(C)[C@H](C)CC[C@]3(CCC(=O)[C@H]32)[C@@H](C)[C@@H]1O | 0.23 (≈ 0.125 µg/mL) | > 58.8 | 0.23 (≈ 0.125 µg/mL) | 0.92 (≈ 0.501 µg/mL) | > 58.8 | 58.8 (≈ 32 µg/mL) | 0.46 (≈ 0.251 µg/mL) | 0.46 (≈ 0.251 µg/mL)
6 | C=C[C@]1(C)C[C@@H](OC(=O)CSc2nc(C)cc(OC)n2)[C@@]2(C)[C@H](C)CC[C@]3(CCC(=O)[C@H]32)[C@@H](C)[C@@H]1O | 0.24 (≈ 0.124 µg/mL) | 62 (≈ 32 µg/mL) | 0.24 (≈ 0.124 µg/mL) | 0.12 (≈ 0.062 µg/mL) | > 62 | 31 (≈ 16 µg/mL) | 0.24 (≈ 0.124 µg/mL) | 0.24 (≈ 0.124 µg/mL)
7 | C=C[C@]1(C)C[C@@H](OC(=O)CSc2nc(C)cc(N3CCN(CCO)CC3)n2)[C@@]2(C)[C@H](C)CC[C@]3(CCC(=O)[C@H]32)[C@@H](C)[C@@H]1O | 0.41 (≈ 0.252 µg/mL) | 26 (≈ 16 µg/mL) | 0.1 (≈ 0.0615 µg/mL) | 0.1 (≈ 0.0615 µg/mL) | > 52.1 | 26 (≈ 16 µg/mL) | 0.2 (≈ 0.123 µg/mL) | 0.1 (≈ 0.0615 µg/mL)
8 | C=C[C@]1(C)C[C@@H](OC(=O)CS[C@@H]2C[C@H]3CC[C@@H](C2)N3C)[C@@]2(C)[C@H](C)CC[C@]3(CCC(=O)[C@H]32)[C@@H](C)[C@@H]1O | 0.12 (≈ 0.0621 µg/mL) | 0.97 (≈ 0.502 µg/mL) | 0.06 (≈ 0.0311 µg/mL) | 0.06 (≈ 0.0311 µg/mL) | 30.9 (≈ 16 µg/mL) | 15.4 (≈ 8 µg/mL) | 0.12 (≈ 0.0621 µg/mL) | 0.24 (≈ 0.124 µg/mL)
9 | C=C[C@]1(C)C[C@@H](OC(=O)CSc2nc(C)cc(N3CCNCC3)n2)[C@@]2(C)[C@H](C)CC[C@]3(CCC(=O)[C@H]32)[C@@H](C)[C@@H]1O | 0.11 (≈ 0.0628 µg/mL) | 28.1 (≈ 16 µg/mL) | 0.11 (≈ 0.0628 µg/mL) | 0.05 (≈ 0.0285 µg/mL) | > 56.1 | 14 (≈ 8.01 µg/mL) | 0.22 (≈ 0.126 µg/mL) | 0.11 (≈ 0.0628 µg/mL)
